Source: PubChem
APJ agonist = APJ receptor agonism. P35414. CHO-K1 APJ PathHunter beta-arrestin, luminescence; 0% DMSO wells, 100% apelin. activation, % at 20 µM. 330,000 tested, 0.11% active;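 active = activation more than six SD over the plate average, tested at 20 µM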
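system = engineered CHO-K1 APJ arrestin reporter cells | input = 1000 cells per well | timing = overnight seeding, 90 min compound at 25 °C, 1 h detection | measured by = enzyme-fragment complementation luminescence | read-out = beta-arrestin recruitment to APJ as agonist activity, luminescent signal | control set = negative DMSO alone, positive Apelin-13 at 10 nM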
APJ antag = blocks the human apelin receptor APJ; CHO-K1 APJ beta-arrestin complementation, luminescence; 330,000 tested, 0.32% active; inhibition, % at 20 µM; P35414;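 active = inhibition above about 40% at 20 µM, limit read from the data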;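 also: cells challenged with 10 nM apelin-13 agonist together with compound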
EBI2 block = blocks human EBI2 receptor beta-arrestin signaling | EBI2 beta-arrestin recruitment, luminescence, 7a,25-OHC stimulated | inhibition, % at 5 µM | AID 651636 | P32249 | 360,000 tested, 0.81% active; in the data active = inhibition above about 38%;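 also: enzyme fragment complementation signal reports receptor beta-arrestin coupling in cells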
CCR6 antag = CCR6 (human) receptor antagonism; P51684; CHO-K1 CCR6 PathHunter beta-arrestin, luminescence, CCL20-stimulated; inhibition, % at 20 µM; 340,000 tested, 0.49% active; AID 493098;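 active = compounds whose inhibition of the agonist-driven luminescence signal at 20 µM reaches about 50%, limit read from the data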;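 also: cells stimulated with CCL20 at 14 nM final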
CXCR6 inh = blocks human CXCR6 beta-arrestin recruitment; 360,000 tested, 0.36% active; CHO-K1 PathHunter CXCR6 beta-arrestin, luminescence; inhibition, % at 20 µM; in the data active = inhibition above about 34%, passing the limit was not always enough;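 also: antagonist mode with CXCL16 agonist at 10 nM final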
Target sequence (O00574 whole entry, looked up): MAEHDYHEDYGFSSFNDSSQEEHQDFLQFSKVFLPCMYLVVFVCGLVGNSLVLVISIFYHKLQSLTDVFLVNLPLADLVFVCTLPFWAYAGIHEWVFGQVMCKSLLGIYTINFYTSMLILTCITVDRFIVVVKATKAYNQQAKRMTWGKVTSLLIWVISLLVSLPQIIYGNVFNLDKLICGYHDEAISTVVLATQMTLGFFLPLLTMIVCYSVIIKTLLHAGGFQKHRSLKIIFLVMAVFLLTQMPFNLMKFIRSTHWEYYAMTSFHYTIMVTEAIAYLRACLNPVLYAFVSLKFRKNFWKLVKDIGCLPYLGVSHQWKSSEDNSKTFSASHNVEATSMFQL
EBI2 antag conf = EBI2 (human) antagonism, single concentration confirmation | EBI2 beta-arrestin luminescence, 7a,25-OHC antagonism | inhibition, % at 5 µM | shares compounds with EBI2 block | 2,400 tested, 29% active;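 active = inhibition of at least 50%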
EBI2 agonist = EBI2 agonism counter-screen | AID 652000 | EBI2-expressing cells, agonist mode, luminescence, 60 min; 0% vehicle, 100% 7α,25-dihydroxycholesterol control | shares compounds with EBI2 block | 2,400 tested, under 10 active | activation, % at 5 µM;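 active = activation of at least 50%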
bGal counter = beta-galactosidase inhibition counter-screen. inhibition, % at 5 µM. AID 652176. 2,400 tested, 1% active. shares compounds with EBI2 block. purified beta-galactosidase, luminescent Galacton Star, 15 min;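 active = replicate-average signal at least 3 plate SD below neutral wells, shown as high inhibition, flagging enzyme-inhibiting false positives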;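 also: higher means stronger loss of beta-gal luminescence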
Of the large screens only hits and unclear results are named; the others gave an inactive call (follow-up assays come after a bar, where shown). Only some compounds are listed: those with a hit (about 1.5% of all), similar ones and a draw of the others.

O=C(Nc1ccc(F)c(Cl)c1)Nc1nnc([C@@H]2O[C@H](CO)[C@@H](O)[C@H]2O)s1	none (no result: APJ agonist, APJ antag, CCR6 antag)
O=C(N/N=C/c1ccc(Cl)cc1Cl)c1cccc(F)c1	EBI2 block 44.6 | EBI2 antag conf inactive | EBI2 agonist inactive | bGal counter inactive
Cc1ccc(NC(=O)c2ccc3c(c2)C(=O)N(CC2CCCO2)C3=O)cc1C (stereo not given)	EBI2 block 74.3 | EBI2 antag conf 52.2 | EBI2 agonist inactive | bGal counter inactive
Cc1ccc(NC(=O)N2CCN(C/C=C/c3ccccc3)CC2)cc1	EBI2 block 44.9 | EBI2 antag conf inactive | EBI2 agonist inactive | bGal counter inactive
Cc1ccc(NC(=O)c2ccc(OCc3c(C)noc3C)cc2)cc1C	EBI2 block 53 | EBI2 antag conf inactive | EBI2 agonist inactive | bGal counter inactive
O=C(c1cc(=O)c2ccccc2o1)N1CCN(c2ccccc2F)CC1	EBI2 block 64 | EBI2 antag conf inactive | EBI2 agonist inactive | bGal counter inactive
COc1ccc(-c2noc(CSc3nnc(Cc4ccccc4)n3-c3ccc(Cl)cc3)n2)cc1	EBI2 block 38.9 | EBI2 antag conf inactive | EBI2 agonist inactive | bGal counter inactive
CCCOc1ccc(C(=O)N2CCN(c3ccc(N)cc3Cl)CC2)cc1	EBI2 block 70 | EBI2 antag conf 52 | EBI2 agonist inactive | bGal counter inactive
O=S1(=O)CC(N2CCN(CC3CC3)CC2)CN1C1CCCCC1 (stereo not given)	none (no result: APJ agonist, APJ antag, CCR6 antag)
COc1ccc(-c2cc(-c3ccccc3)nc3ncnn23)cc1	none
Cc1ccc(C2CCN(C(=O)Nc3ccc(F)cc3)C2)cc1 (stereo not given)	EBI2 block 71 | EBI2 antag conf 54 | EBI2 agonist inactive | bGal counter inactive
CCOc1ccc(/C=C2\SC(=S)N(Nc3ccccc3)C2=O)cc1OC	none
O=C(CC[C@H]1O[C@@H](n2cnc3c(NC(=O)c4ccccc4)ncnc32)[C@H](O)[C@@H]1O)NCC1CCN(Cc2ccccc2)CC1	none (no result: APJ agonist, APJ antag, CCR6 antag)
COc1ccc(NC2CCCN(C(=O)c3ccc(C)c(N4CCNC4=O)c3)C2)cc1 (stereo not given)	none
CCc1ccc(OCc2nnc(SCC(=O)NC3CCCCC3)o2)cc1	none
O=C(c1ccc(Br)cc1)c1cc(-c2ccccn2)c(N2CCOCC2)s1	EBI2 block 37 | EBI2 antag conf inactive | EBI2 agonist inactive | bGal counter inactive
Cc1nc2c(-c3ccccc3)c(C)[nH]n2c(=O)c1Cc1ccccc1	none
Cc1cc(C)cc(Cn2cc(CN3CC(N4CCN(CCO)CC4)CS3(=O)=O)nn2)c1 (stereo not given)	none (no result: APJ agonist, APJ antag, CCR6 antag)
N#Cc1ccc(C23CC4(C2)[C@H](CN(Cc2cccnc2)[C@@H]4c2ccccc2)C3c2ccccc2)cc1 (stereo not given in full)	EBI2 block 72 | EBI2 antag conf inactive | EBI2 agonist inactive | bGal counter inactive
O=C(Cn1cccc1C(=O)c1ccccc1)NCCc1ccc(Cl)cc1	EBI2 block 49 | EBI2 antag conf inactive | EBI2 agonist inactive | bGal counter inactive
O=C1NC(=O)/C(=C/c2cccc([N+](=O)[O-])c2)N1	none
Brc1ccc(OCc2nnc(SCC3CCCCC3)o2)cc1	EBI2 block 69.0 | EBI2 antag conf inactive | EBI2 agonist inactive | bGal counter inactive
Cc1ccc(CNC(=O)C2CCN(S(=O)(=O)N3CCC4(CC3)OCCO4)CC2)cc1	EBI2 block 45 | EBI2 antag conf inactive | EBI2 agonist inactive | bGal counter inactive
CC1(C(=O)O)CCN1C(=O)c1cccnc1Oc1ccccc1 (stereo not given)	none (no result: APJ agonist, APJ antag, CCR6 antag)
O=C(Cc1ccccc1)Nc1ccccc1N1CCN(c2ccccc2)CC1	EBI2 block 41 | EBI2 antag conf inactive | EBI2 agonist inactive | bGal counter inactive
COc1ccc(-n2cc(-c3ccccc3)nc2SC)cc1	EBI2 block 42 | EBI2 antag conf inactive | EBI2 agonist inactive | bGal counter inactive
CC(C)(C)NC(=O)c1cc([N+](=O)[O-])ccc1N1CCCCC1	EBI2 block 57 (no result: APJ agonist, APJ antag) | EBI2 antag conf inactive | EBI2 agonist inactive | bGal counter inactive
CCC(C)NC(=O)CCSc1ccc(C)cc1 (stereo not given)	none
CCCCN1C(=O)C(=O)c2cc(Cl)ccc21	none
CC(C)c1ccc(Nc2ncc3c(n2)CCN(C(=O)Nc2ccc(F)c(Cl)c2)C3)cc1	EBI2 block 52 (no result: APJ agonist, APJ antag, CCR6 antag) | EBI2 antag conf inactive | EBI2 agonist inactive | bGal counter inactive
COc1ccc(OCCNC(=O)c2cccc(Oc3ccc(C(F)(F)F)cc3[N+](=O)[O-])c2)cc1	EBI2 block 43 | EBI2 antag conf inactive | EBI2 agonist inactive | bGal counter inactive
CCOC(=O)Nc1nnc(/C=C/c2ccc(OC)cc2)s1	none
COc1ccc(OCC(=O)N2CCN(C(=O)Cc3ccccc3)CC2)cc1	EBI2 block 76 | EBI2 antag conf inactive | EBI2 agonist inactive | bGal counter inactive
Cc1ccc(CNC(=O)c2ccc(N3CCc4ccccc43)c([N+](=O)[O-])c2)cc1	EBI2 block 37 | EBI2 antag conf inactive | EBI2 agonist inactive | bGal counter inactive
O=C(/C=C/c1ccccc1)N1CCCN(C(=O)/C=C/c2ccccc2)CC1	EBI2 block 79.4 | EBI2 antag conf 52.9 | EBI2 agonist inactive | bGal counter inactive
CCC1C(=O)C(C)(C)C(=O)OC1c1ccc([N+](=O)[O-])cc1 (stereo not given)	none (no result: APJ agonist, APJ antag)
O=C(Nc1cccc(C(F)(F)F)c1)N1CCC(c2nc(-c3ccc(F)cc3)no2)CC1	EBI2 block 42.5 | EBI2 antag conf inactive | EBI2 agonist inactive | bGal counter inactive
O=C(COc1ccc2ccccc2c1)N1CCNCC1	none
COc1ccc(OC)c(NC(=O)CN(Cc2ccccc2)S(C)(=O)=O)c1	none
COc1ccc(S(=O)(=O)N(CC(=O)N2CCN(C)CC2)c2ccc(C)cc2)cc1Br	none
COc1ccc(C(=O)C2CCN(C(=O)c3ccc(C)cc3)CC2)cc1	EBI2 block 53 | EBI2 antag conf inactive | EBI2 agonist inactive | bGal counter inactive
COc1ccc(-c2cc3nc(-c4ccccc4)cc(N4CCC(O)CC4)n3n2)cc1	EBI2 block 63.9 | EBI2 antag conf 55.7 | EBI2 agonist inactive | bGal counter inactive
Cc1ccc2nc(SCC(=O)N3CCCCC3)nc(=O)n2c1	none
CC(=O)c1ccc(NC(=O)/C=C/c2ccc(C)cc2)cc1	EBI2 block 54 | EBI2 antag conf inactive | EBI2 agonist inactive | bGal counter inactive
O=C(Nc1ccnn1C1CCN(Cc2ccc(C#CCCO)cc2)CC1)c1cccc(F)c1	none
COC(=O)[C@]12CCCCC=C1N(CCc1ccc(OC)c(OC)c1)C(=O)[C@H](CC(=O)N1CCN(C(=O)C3CC3)CC1)C2	none (no result: APJ agonist, APJ antag, CCR6 antag, CXCR6 inh)
